Measured values reported in ChEMBL document CHEMBL4270630.

Assays:
Influenza A virus [1] = assay: Antiviral activity against Influenza A virus A/PR/8/34(H1N1) GFP-fused pseudotyped lentiviral particle expressing H1-HA/N1-NA infected in MDCK cells assessed as inhibition of pseudoparticle entry after 3 days by flow cytometry; type: functional, organism-based; details: A/Puerto Rico/8/1934(H1N1)
Outline: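 MDCK cells were seeded at 7500/well and one day later were exposed to compounds plus GFP lentiviral pseudoparticles bearing A/PR/8/34 H1-HA and N1-NA, with HA0 activated by trypsin. After 3 days the cells were trypsinized, fixed in paraformaldehyde and analysed for GFP by flow cytometry. Entry inhibition was taken as the reduction in GFP signal. Data are the mean ± SEM of four independent experiments.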

Influenza A virus [2] = assay: Antiviral activity against Influenza A virus A/PR/8/34(H1N1) infected in MDCK cells assessed as reduction in virus-induced cytopathic effect after 3 days by microscopic method; type: functional, organism-based, A/Puerto Rico/8/1934(H1N1); details: Influenza A virus, A/Puerto Rico/8/1934(H1N1), MDCK, 72 h
Outline: (§1)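 Semi-confluent MDCK cells were infected at an MOI of 0.0004 PFU/cell in Ultra-MDCK infection medium with 2 μg/mL TPCK-trypsin, together with compounds. After 3 days at 35 °C, CPE was scored by microscopy and confirmed by MTS formazan viability. EC50 is the concentration giving 50% inhibition of virus-induced CPE. Values are means of two to five independent tests.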

Influenza B virus [3] = assay: Antiviral activity against Influenza B virus B/Ned/537/05 infected in MDCK cells after 3 days by MTS assay; type: functional, organism-based; details: B/Ned/537/05, MDCK, 72 h
Outline: (§2)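 Semi-confluent MDCK cells were infected at an MOI of 0.0004 PFU/cell in Ultra-MDCK infection medium with 2 μg/mL TPCK-trypsin, together with compounds. After 3 days at 35 °C, CPE was scored by microscopy and confirmed by MTS formazan viability. Values are means of two to five independent tests.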

[4] = Selectivity index, ratio of MCC for MDCK cells to EC50 for Influenza A virus A/PR/8/34(H1N1) infected in MDCK cells assessed as reduction in virus-induced cytopathic effect by microscopic method; type: toxicity, cell-based; details: dog, read-out: Selectivity Index
Outline: (§3)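 Selectivity index is MCC divided by EC50. MCC comes from microscopy of mock-infected MDCK cells. EC50 comes from microscopic scoring of virus-induced CPE in MDCK cells infected at an MOI of 0.0004 PFU/cell with TPCK-trypsin. Both readings were taken after 3 days at 35 °C.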

Influenza A virus [5] = assay: Antiviral activity against Influenza A virus A/Virginia/ATCC3/2009(H1N1pdm) infected in MDCK cells assessed as reduction in virus-induced cytopathic effect after 3 days by microscopic method; type: functional, organism-based, Influenza A virus (A/Virginia/03/2009(H1N1)); details: 72 h; outline: as §1
[6] = Selectivity index, ratio of MCC for MDCK cells to EC50 for Influenza B virus B/HK/05/72 infected in MDCK cells assessed as reduction in virus-induced cytopathic effect by microscopic method; type: toxicity, cell-based; details: dog, read-out: Selectivity Index; outline: as §3
Influenza A virus [7] = assay: Antiviral activity against Influenza A virus A/Virginia/ATCC3/2009(H1N1pdm) infected in MDCK cells after 3 days by MTS assay; type: functional, organism-based, Influenza A virus (A/Virginia/03/2009(H1N1)); details: 72 h; outline: as §1
MDCK = assay: (§4) Cytotoxicity against MDCK cells assessed as reduction in cell viability after 3 days by MTS assay; type: cell-based, Canis lupus familiaris; details: dog, mdck, 72 h
[8] = Cytotoxicity against MDCK cells assessed as alteration in cell morphology after 3 days by microscopic method; type: cell-based, Canis lupus familiaris; details: dog
Outline: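 Mock-infected MDCK cells were treated with compounds in parallel with the antiviral assay, 3 days at 35 °C. MCC is the concentration causing minimal change in cell morphology by microscopy. CC50 is the 50% cytotoxic concentration by MTS formazan viability assay.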

[9] = Selectivity index, ratio of MCC for MDCK cells to EC50 for Influenza A virus A/Virginia/ATCC3/2009(H1N1pdm) infected in MDCK cells assessed as reduction in virus-induced cytopathic effect by microscopic method; type: toxicity, cell-based; details: dog, read-out: Selectivity Index; outline: as §3
Influenza A virus [10] = assay: Antiviral activity against Influenza A virus A/PR/8/34(H1N1) infected in MDCK cells after 3 days by MTS assay; type: functional, organism-based, A/Puerto Rico/8/1934(H1N1); details: Influenza A virus, A/Puerto Rico/8/1934(H1N1), MDCK, 72 h; outline: as §1
Influenza B virus [11] = assay: Antiviral activity against Influenza B virus B/Ned/537/05 infected in MDCK cells assessed as reduction in virus-induced cytopathic effect after 3 days by microscopic method; type: functional, organism-based; details: B/Ned/537/05, MDCK, 72 h; outline: as §2
[12] = Selectivity index, ratio of MCC for MDCK cells to EC50 for Influenza B virus B/Ned/537/05 infected in MDCK cells assessed as reduction in virus-induced cytopathic effect by microscopic method; type: toxicity, cell-based; details: dog, read-out: Selectivity Index; outline: as §3
[13] = Selectivity index, ratio of MCC for MDCK cells to EC50 for Influenza A virus A/HK/7/87(H3N2) infected in MDCK cells assessed as reduction in virus-induced cytopathic effect by microscopic method; type: toxicity, cell-based; details: dog, read-out: Selectivity Index; outline: as §3
H3N2 subtype [14] = assay: Antiviral activity against Influenza A virus A/HK/7/87(H3N2) infected in MDCK cells assessed as reduction in virus-induced cytopathic effect after 3 days by microscopic method; type: functional, organism-based; details: A/Hong Kong/7/1987(H3N2), 72 h; outline: as §1
H3N2 subtype [15] = assay: Antiviral activity against Influenza A virus A/HK/7/87(H3N2) infected in MDCK cells after 3 days by MTS assay; type: functional, organism-based; details: A/Hong Kong/7/1987(H3N2), 72 h; outline: as §1
Influenza B virus [16] = assay: Antiviral activity against Influenza B virus B/HK/05/72 infected in MDCK cells after 3 days by MTS assay; type: functional, organism-based; details: B/Hong Kong/05/1972, MDCK, 72 h; outline: as §1
[17] = as §4; type: cell-based, Canis lupus familiaris; details: dog, MDCK cells
Influenza B virus [18] = assay: Antiviral activity against Influenza B virus B/HK/05/72 infected in MDCK cells assessed as reduction in virus-induced cytopathic effect after 3 days by microscopic method; type: functional, organism-based; details: B/Hong Kong/05/1972, MDCK, 72 h; outline: as §1

| SMILES | inhibition (Influenza A virus [1]) | EC50 (Influenza A virus [2]) | EC50 (Influenza B virus [3]) | selectivity ratio [4] | EC50 (Influenza A virus [5]) | selectivity ratio [6] | EC50 (Influenza A virus [7]) | CC50 (MDCK) | MCC at 72 h [8] | selectivity ratio [9] | EC50 (Influenza A virus [10]) | EC50 (Influenza B virus [11]) | selectivity ratio [12] | selectivity ratio [13] | EC50 (H3N2 subtype [14]) | EC50 (H3N2 subtype [15]) | EC50 (Influenza B virus [16]) | CC50 at 72 h [17] | EC50 (Influenza B virus [18]) |
| --- | --- | --- | --- | --- | --- | --- | --- | --- | --- | --- | --- | --- | --- | --- | --- | --- | --- | --- | --- |
| COC(=O)[C@@H]1NC(=O)[C@@H]2NC(=O)[C@H](NC(=O)[C@@H]3NC(=O)[C@H]4NC(=O)[C@H](NC(=O)[C@H](Nc5c(NCc6ccc(-c7ccccc7)cc6)c(=O)c5=O)c5ccc(O)c(c5)Oc5cc4cc(O)c5C)[C@H](O)c4ccc(cc4)Oc4cc3cc(c4O)Oc3ccc(cc3)[C@H]2O)c2ccc(O)c(c2)-c2c(O)cc(O)cc21 | Dose-dependent effect |  |  |  |  |  |  |  |  |  |  |  |  |  |  |  |  |  |  |
| CCc1ccccc1OCCN1CCCCCC1 | Dose-dependent effect |  |  |  |  |  |  |  |  |  |  |  |  |  |  |  |  |  |  |
| CC(=O)N[C@H]1[C@H](O[C@@H]2c3ccc(c(Cl)c3)Oc3cc4cc(c3O)Oc3ccc(cc3Cl)C[C@H]3NC(=O)[C@H](N5C(=O)C(SC[C@H]6O[C@@H]7OC(C)(C)O[C@@H]7[C@H]7OC(C)(C)O[C@H]76)=C(SC[C@H]6O[C@@H]7OC(C)(C)O[C@@H]7[C@H]7OC(C)(C)O[C@H]76)C5=O)c5ccc(O)c(c5)Oc5cc(O)cc(c5)[C@H](NC3=O)C(=O)N[C@H]4C(O)N[C@H]3C(=O)N[C@H]2C(=O)N[C@@H](C(=O)O)c2cc(O)cc(O)c2-c2cc3ccc2O)O[C@H](CO)[C@@H](O)[C@@H]1O (some centres undefined) |  | > 100 µM | 4.2 µM | 5 | 2.1 µM | 5 | 2.2 µM | 26 µM | 20 µM | 5 | 9.1 µM | > 100 µM | 5 | 5 | 2.3 µM | 1.7 µM |  |  |  |
| CCCCCCCCSC1=C(SCCCCCCCC)C(=O)N(Cc2cn(C3C(=O)N[C@@H]4Cc5ccc(c(Cl)c5)Oc5cc6cc(c5O)Oc5ccc(cc5Cl)[C@@H](O[C@@H]5O[C@H](CO)[C@@H](O)[C@H](O)[C@H]5NC(C)=O)[C@H]5NC(=O)[C@H](NC(O)[C@@H]6NC(=O)[C@@H](NC4=O)c4cc(O)cc(c4)Oc4cc3ccc4O)c3ccc(O)c(c3)-c3c(O)cc(O)cc3[C@H](C(=O)O)NC5=O)nn2)C1=O (some centres undefined) |  | 9.2 µM | 7.2 µM | 10 | 4.4 µM | 10 | 3.4 µM | 49 µM | 73 µM | 10 | 12 µM | 6.7 µM | 10 | 10 | 8.9 µM | 6.3 µM |  |  |  |
| CCCCCCCCOCc1cn([C@H]2C(=O)N[C@@H]3Cc4ccc(c(Cl)c4)Oc4cc5cc(c4O)Oc4ccc(cc4Cl)[C@@H](O[C@@H]4O[C@H](CO)[C@@H](O)[C@H](O)[C@H]4NC(C)=O)[C@H]4NC(=O)[C@H](NC(O)[C@@H]5NC(=O)[C@@H](NC3=O)c3cc(O)cc(c3)Oc3cc2ccc3O)c2ccc(O)c(c2)-c2c(O)cc(O)cc2[C@H](C(=O)O)NC4=O)nn1 (some centres undefined) |  | > 100 µM |  |  | 1.8 µM |  | 1.9 µM |  | ≥ 4 µM |  | 2.2 µM |  |  |  | 2.1 µM | 1.5 µM | 1.9 µM | 13 µM | 1.8 µM |
| CCCCCCCCCCOCc1cn([C@H]2C(=O)N[C@@H]3Cc4ccc(c(Cl)c4)Oc4cc5cc(c4O)Oc4ccc(cc4Cl)[C@@H](O[C@@H]4O[C@H](CO)[C@@H](O)[C@H](O)[C@H]4NC(C)=O)[C@H]4NC(=O)[C@H](NC(O)[C@@H]5NC(=O)[C@@H](NC3=O)c3cc(O)cc(c3)Oc3cc2ccc3O)c2ccc(O)c(c2)-c2c(O)cc(O)cc2[C@H](C(=O)O)NC4=O)nn1 (some centres undefined) |  | > 100 µM |  |  | > 100 µM |  | > 100 µM |  | 4 µM |  | > 100 µM |  |  |  | > 100 µM | > 100 µM | > 100 µM | 3.7 µM | > 100 µM |
| CCN(CC)CCCC(C)Nc1ccnc2cc(Cl)ccc12 (centres undefined) | Dose-dependent effect |  |  |  |  |  |  |  |  |  |  |  |  |  |  |  |  |  |  |
| CC(C)c1ccccc1NCCN1CCCCC1 | Dose-dependent effect |  |  |  |  |  |  |  |  |  |  |  |  |  |  |  |  |  |  |
| CC(=O)N[C@H]1[C@H](O[C@@H]2c3ccc(c(Cl)c3)Oc3cc4cc(c3O)Oc3ccc(cc3Cl)C[C@H]3NC(=O)[C@H](n5cc(COc6ccccc6)nn5)c5ccc(O)c(c5)Oc5cc(O)cc(c5)[C@H](NC3=O)C(=O)N[C@H]4C(O)N[C@H]3C(=O)N[C@H]2C(=O)N[C@@H](C(=O)O)c2cc(O)cc(O)c2-c2cc3ccc2O)O[C@H](CO)[C@@H](O)[C@@H]1O (some centres undefined) |  | > 100 µM |  |  | > 100 µM |  | > 100 µM |  | ≥ 20 µM |  | > 100 µM |  |  |  | 11 µM | 11 µM | > 100 µM | 41 µM | > 100 µM |
